Compounds with a hit are over-represented: about 1.9% of the library has one in this group of screens.
MT1-MMP act inh: blockers of MT1-MMP proenzyme processing, primary screen, HT1080 RFP-PRO-GFP cells, GFP/RFP fluorescence; GFP/RFP ratio fluorescence, overnight; percent of plate control window, DMSO zero; GFP/RFP ratio change, % at 20 µM; actives 0.061% (n = 360,000); AID 651647, 2012;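 active means GFP/RFP ratio change of at least 30% with cell ATP level not reduced by more than half and red fluorescence within 50% of control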
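Assay system – RFP-PRO-GFP reporter HT1080 cells · Compound dosing – single dose of 20 µM compound, 1% DMSO final · Incubation – overnight compound exposure at 37 °C · Measure – GFP/RFP fluorescence ratio · Benchmarks – DMSO wells and RFP-L50D-GFP cells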
NR2E3 ag-1: inhibitors of NR2E3-RetCOR corepressor binding, primary screen, NR2E3 agonist project, biochemical, TR-FRET, GST-NR2E3, biotin-RetCOR | actives 0.12% (n = 320,000) | 1536-well | Photoreceptor-specific nuclear receptor (Homo sapiens), Q9Y5X4 | inhibition of corepressor binding, % at 4.78 µM;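 active means percent inhibition above the cutoff of mean plus 3 SD of all tested compounds, set per screening campaign, cut at about 20% in these data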;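 further: 0% = DMSO wells and 100% = biotin wells as full block of FRET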
Target sequence (Q9Y5X4 whole entry, looked up): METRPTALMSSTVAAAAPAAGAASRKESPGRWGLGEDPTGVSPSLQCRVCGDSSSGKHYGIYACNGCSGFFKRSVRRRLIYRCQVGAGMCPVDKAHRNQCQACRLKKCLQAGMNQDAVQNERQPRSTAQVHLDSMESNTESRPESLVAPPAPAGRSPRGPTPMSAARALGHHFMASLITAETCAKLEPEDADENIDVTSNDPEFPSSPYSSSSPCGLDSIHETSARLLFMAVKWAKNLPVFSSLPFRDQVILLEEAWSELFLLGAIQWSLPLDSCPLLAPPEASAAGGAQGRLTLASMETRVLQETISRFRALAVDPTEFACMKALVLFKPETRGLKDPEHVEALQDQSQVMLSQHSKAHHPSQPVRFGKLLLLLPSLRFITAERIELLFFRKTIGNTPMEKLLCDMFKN
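Material – GST-tagged NR2E3 plus biotinylated RetCOR corepressor · Quantity – NR2E3 fusion 1.35 nM · Times – 5 h incubation at 4 °C · Medium – pH 7.5 Tris-based buffer · Technique – TR-FRET, Eu(K)-anti-GST donor, streptavidin-D2 acceptor, ex 340, em 617/671 nm · Benchmarks – high control biotin, low control 0.6% DMSO · Format – 1536-well plates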
SKN-1 block: suppressors of acrylamide-induced Pgst-4::GFP reporter in worms, primary screen, SKN-1 inhibitor project, whole organism, uHTS, GFP/RFP fluorescence ratio, strain VP596. C. elegans VP596 Pgst-4::GFP/RFP ratio, 24 h. inhibition, % at 21.8 µM. actives 0.49% (n = 360,000). AID 624304, 2012;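 active means interference check ratio from 0.5 to 1.5 plus GFP to RFP signal ratio inhibition reaching or exceeding a fixed threshold, cut at about 30% in these data, passing the limit was not always enough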
PG9 binder: binders of HIV-1 gp120 antibody PG9, primary screen, biochemical, TR-FRET; actives 0.43% (n = 360,000); TR-FRET gp120-PG9 antibody binding; HIV-1 gp120 / PG9 antibody interaction; inhibition, % at 6.7 µM; AID 624416, 2012; in the data active means inhibition above about 8.5%
NR2E3 ag-2: NR2E3 agonists in two-hybrid cells, primary screen, cell-based, luminescence, CHO-S, Gal4-NCOR/VP16-NR2E3 | luciferase | actives 0.35% (n = 360,000) | AID 602229, 2012 | inhibition of corepressor binding, % at 3.98 µM;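 active means inhibition above the mean of all tested compounds plus 3 SD, cut at about 70% in these data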;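 further: 0% = DMSO with NR2E3 transfected cells and 100% = cells lacking NR2E3 construct; higher means lower luciferase signal from less NR2E3 corepressor binding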
NR1D1 modulator: modulators of Rev-erb alpha DNA binding, primary screen, biochemical, FITC-DNA, fluorescence polarization, uHTS; actives 0.79% (n = 370,000); Rev-erbα–FITC-DNA binding, 90 min; activity, % at 10 µM; AID 1259318, 2017;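 active means activity above about 14%, limit read from the data; passing the limit was not always enough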;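 further: 0% = DMSO wells with 35 nM protein and 100% = DMSO wells with 750 nM protein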
NR2E3 ag conf: NR2E3 agonist confirmation in cells, cell-based, luminescence, CHO-S two-hybrid. inhibition, % at 3.98 µM. CHO-S mammalian two-hybrid NR2E3-NCOR, luciferase luminescence. actives 51% (n = 2,300). AID 624378, 2012. shares compounds with NR2E3 ag-2;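 active means average inhibition above a cutoff equal to the mean inhibition of all tested compounds plus one SD, cut at about 70% in these data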;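 further: 0% = DMSO in NR2E3 cells and 100% = DMSO in cells lacking NR2E3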
GAL4-VP16 luc: GAL4-VP16 reporter modulators, confirmation, counter-screen for NR2E3 agonist project, cell-based, luminescence, CHO-S, high throughput. shares compounds with NR2E3 ag-2. CHO-S GAL4-VP16 luciferase reporter. inhibition, % at 3.98 µM. actives 29% (n = 2,300). AID 624379, 2012;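 active means mean inhibition above a cutoff equal to the average over all tested compounds plus one standard deviation, cut at about 70% in these data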;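 further: luciferase from a UAS reporter driven by GAL4-VP16 transactivation; 0% = DMSO with VP16-transfected cells and 100% = DMSO with cells lacking VP16; higher means less reporter light so more repression of VP16 activity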
PG9 bind confirm: binders of anti-gp120 antibody PG9, confirmation, biochemical, TR-FRET; AID 651571, 2012; inhibition, % at 6.7 µM; actives 90% (n = 1,500); shares compounds with PG9 binder; TR-FRET PG9 antibody binding; in the data active means inhibition above about 9%
PGV04 counter: binders of control antibody PGV04, counter-screen for PG9 antibody binder project, biochemical, TR-FRET, distinct HIV envelope site | shares compounds with PG9 binder | TR-FRET PGV04 antibody-gp120 binding | inhibition, % at 6.7 µM | actives 95% (n = 1,500); in the data active means inhibition above about 9.5%
MT1-MMP act val: MT1-MMP activation inhibitors, hit retest, confirmation, single concentration, fluorescence, HT1080 RFP-PRO-GFP cells | shares compounds with MT1-MMP act inh | GFP and RFP fluorescence ratio, overnight | inhibition, % at 20 µM | actives 10% (n = 200);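 active means inhibition of at least 50% in the primary cell screen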
Rev-erbA confirm: modulators of Rev-erb alpha DNA binding, confirmation, biochemical, FITC-DNA, fluorescence polarization, single point; shares compounds with NR1D1 modulator; 90 min; activation, % at 25 µM; actives 61% (n = 3,000);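 active means activation at or above a set limit, or at least 3 SD above the negative control mean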;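 further: 0% = 35 nM protein with DMSO and 100% = 750 nM protein high control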
The depositor's hits bear a star; · = no result shown.

SMILES	MT1-MMP act inh	NR2E3 ag-1	SKN-1 block	PG9 binder	NR2E3 ag-2	NR1D1 modulator	NR2E3 ag conf	GAL4-VP16 luc	others
CC1CC(C)C(=NNC(N)=O)C(C(O)CC2CCC(=O)NC2=O)C1 (stereo unspecified)	-36	·	13	3	102*	-1	85*	35
N#Cc1c(-c2cccs2)nc(SCc2ccc(Cl)cc2)[nH]c1=O	-3	·	0	47*	78*	0	97*	69	PG9 bind confirm=50*;PGV04 counter=61*
CSc1ncccc1C(=O)OCC(=O)c1ccc(Cl)s1	-1	·	6	-2	26	2	·	·
COC(=O)C1[C@H]2C[C@H]3c4[nH]c5ccccc5c4CCN3C[C@@H]2CC[C@@H]1O (stereo partly specified)	·	·	·	·	·	-3	·	·
Oc1[nH]c2ccc(Br)cc2c1N=NC(=S)N1CCOCC1	14	1	-5	-1	98*	19*	90*	44	Rev-erbA confirm=24*
Cc1ccc(-n2c(C)nc3c(cnn3-c3ccc(F)cc3)c2=O)cc1C	-2	0	-1	0	55	1	88*	60
COc1cc2c(cc1NC(=O)CSc1nnc(-c3cnccn3)n1-c1ccc(C)cc1)oc1ccccc12	·	·	·	·	·	-1	·	·
CCCCNC(=O)C[C@H]1C[C@@]2(C(=O)OC)C(=C[C@H](C(C)C)O[C@@H]2C2CC2)N(Cc2ccccc2)C1=O	·	·	·	1	·	2	·	·
Cc1ccc(S(=O)(=O)N(C)C)cc1NC(=O)C(C)N(C)Cc1sccc1C (stereo unspecified)	0	0	0	-2	60	-2	37	31
COc1cc(Nc2cc(C)n(-c3cc(OC)cc(OC)c3)c(=O)c2)cc(OC)c1	·	·	·	0	·	1	·	·
O=C1c2[nH]nc(-c3ccccc3O)c2C(c2ccc(F)cc2)N1CC1CCCO1 (stereo unspecified)	-3	-1	-7	-1	-2	1	·	·
COc1ccc(CCNc2ncnc3c2oc2ccccc23)cc1OC	-3	1	12	3	90*	·	97*	86*
O=C(OC12CCCN(C1)/C(=C/c1ccc(Cl)cc1)C2)c1ccco1 (stereo unspecified)	·	·	·	·	·	0	·	·
O=C(Nc1cccnc1N1CCOCC1)c1cc2ccccc2oc1=O	1	0	-16	-2	-2	-3	·	·
COc1ccc(C)cc1NC(=O)c1nnn(Cc2cccc(C(F)(F)F)c2)c1N	4	0	-1	-1	63	-3	85*	22
COc1cnc(-c2ccccn2)nc1Oc1ccc(Cl)cc1	-2	-1	-22	-1	79*	-1	24	-25
Cc1ccccc1Nc1nc(N)nc(CSc2nc3ccccc3c(=O)n2C)n1	8	-1	-9	26*	88*	22	13	32	PG9 bind confirm=73*;PGV04 counter=82*
COc1ccc(-c2cc(C(F)(F)F)c(C#N)c(SCC(=O)O)n2)cc1	7	0	8	-1	-15	0	·	·
CCc1nnc(NC(=O)c2nc(S(=O)(=O)Cc3ccccc3)ncc2Cl)s1	3	7	3	-4	31	4	·	·
CN(Cc1ccc(F)cc1)C(=O)c1cccc2c1C(=O)N(Cc1cccnc1)C2	·	·	·	·	·	5	·	·
Cc1ccc(Sc2cc(C)nc(-c3ccccn3)n2)cc1	2	-2	9	0	86*	5	-6	-24
CN(C)c1ccc(C=c2c3ccccc3n3c2c2c([n+]3C)CCCC2)cc1	82*	·	28	-14	96*	17	100*	91*	MT1-MMP act val=57*
O=S(=O)(c1cccc2nsnc12)N1CCOCC1	8	-2	2	1	-13	1	·	·
COc1cc(N(C)C)ccc1C=c1c2ccccc2n2c1cc(-c1ccccc1)[n+]2C	65*	·	69	-17	87*	-12	91*	65	MT1-MMP act val=65*
COC(=O)N=Nc1c(O)[nH]c2ccc(Br)cc12	8	-5	0	-3	-31	-6	·	·
Cc1nc(SCc2ccc(Cl)c(Cl)c2)ncc1C(=O)O	1	3	8	0	59	5	14	27
COC(=O)[C@]12C[C@H](CC(=O)NCc3cccc(C(F)(F)F)c3)C(=O)N(Cc3ccc(Cl)cc3Cl)C1=C[C@H](COCc1ccccc1)O[C@@H]2C	·	·	·	·	·	3	·	·
COc1ccc(NC(=O)CSc2nc3sc(C)cc3c(=O)n2C)cc1	-2	3	18	-2	-10	1	·	·
COCCCNc1cc(C)nc2ccccc12	4	-1	-15	-1	-2	1	·	·

Source: PubChem BioAssay
